Structures are written as SMILES. ≈ marks a conversion by molar mass, not a printed value.

Assay type in all cases: functional
The test system of test [1] is Trichophyton mentagrophytes. Nature of the test: Antifungal activity against Trichophyton mentagrophytes var. interdigitale CPCM 06.99. The method in brief: (§1)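 Bioautographic assay, with the minimal inhibitory concentration (MIC) estimated from it.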
In the next test the test system is Saccharomyces cerevisiae. Nature of the test: Antifungal activity against Saccharomyces cerevisiae ATCC 26.01. An outline of the steps: as §1
A further test deals with Cryptococcus neoformans. Nature of the test: Antifungal activity against Cryptococcus neoformans H99. An outline of the steps:
as §1

Another test deals with Candida albicans. Nature of the test: Antifungal activity against Candida albicans ATCC 10231. The method in brief:
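Bioautographic assay against Candida albicans CIP 4872 (also listed as ATCC 10231 and NIH 3147), with the minimal inhibitory concentration (MIC) estimated.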

In another test the test system is Aspergillus fumigatus. The test can be described thus: Antifungal activity against Aspergillus fumigatus 04-486. The method in brief:
as §1

In the case of `COc1cc2nccc3c4ccccc4n(c1=O)c23` [5-METHOXYCANTHINONE], the MIC (in general, the lowest concentration found to suppress growth) in test [1] was 6.3 µM (≈ 1.58 µg/mL); in the test on Saccharomyces cerevisiae (read-out: MIC), 50 µM (≈ 12.5 µg/mL); in the test on Cryptococcus neoformans (var grubii H99, read-out: MIC) it was 50 µM (≈ 12.5 µg/mL); in the test on Candida albicans (read-out: MIC), more than 200 µM; against Aspergillus fumigatus, 50 µM (≈ 12.5 µg/mL).
`O=c1ccc2nccc3c4ccc(F)cc4n1c23`: the MIC in the test with Saccharomyces cerevisiae, against Cryptococcus neoformans (var grubii H99) and in the test on Candida albicans was 13.1 µM (≈ 3.12 µg/mL) each time.
Consider `O=c1ccc2c3c(cc[n+]2[O-])c2ccccc2n13`, for which the MIC in test [1] is more than 200 µM; with Saccharomyces cerevisiae (read-out: MIC), 53 µM (≈ 12.5 µg/mL); with Cryptococcus neoformans (var grubii H99, read-out: MIC), more than 200 µM; in the test with Candida albicans (read-out: MIC) it was more than 200 µM; in the test with Aspergillus fumigatus, more than 200 µM.
For the compound `COc1c2c(c3ccc(=O)oc3c1/C=C/C(C)(C)O)OC(C)(C)C=C2` [AVICENNOL], the MIC in the test on Saccharomyces cerevisiae (read-out: MIC) is more than 200 µM; in the test with Cryptococcus neoformans (var grubii H99, read-out: MIC), more than 200 µM; with Candida albicans (read-out: MIC), 146 µM (≈ 50 µg/mL); with Aspergillus fumigatus it was more than 200 µM.
Turning to `CC(=O)N1CCN(c2ccc(OCC3COC(Cn4ccnc4)(c4ccc(Cl)cc4Cl)O3)cc2)CC1` (centres undefined) [KETOCONAZOLE], the MIC in test [1] is 23.5 µM (≈ 12.5 µg/mL); with Saccharomyces cerevisiae (read-out: MIC), 5.9 µM (≈ 3.14 µg/mL); with Cryptococcus neoformans (var grubii H99, read-out: MIC), 5.9 µM (≈ 3.14 µg/mL); in the test with Candida albicans (read-out: MIC), 2.9 µM (≈ 1.54 µg/mL); against Aspergillus fumigatus it was 94.2 µM (≈ 50.1 µg/mL).
As for `O=c1ccc2c3c(cc[n+]2CCBr)c2ccccc2n13`, the MIC in test [1] is more than 200 µM; in the test on Saccharomyces cerevisiae (read-out: MIC) it was 7.7 µM; in the test with Cryptococcus neoformans (var grubii H99, read-out: MIC) it was more than 200 µM; in the test on Candida albicans (read-out: MIC) it was more than 200 µM; against Aspergillus fumigatus, more than 200 µM.
`O=c1ccc2nccc3c4ccccc4n1c23` [CANTHIN-6-ONE]: the MIC in test [1] turned out to be 7.1 µM (≈ 1.56 µg/mL); in the test on Saccharomyces cerevisiae (read-out: MIC) it was 14.2 µM (≈ 3.13 µg/mL); with Cryptococcus neoformans (var grubii H99, read-out: MIC), 14.2 µM (≈ 3.13 µg/mL); with Candida albicans (read-out: MIC) it was 56.8 µM (≈ 12.5 µg/mL); against Aspergillus fumigatus, 14.2 µM (≈ 3.13 µg/mL).
Consider `CCCC[n+]1ccc2c3ccccc3n3c(=O)ccc1c23`, for which the MIC in test [1] was more than 200 µM; with Saccharomyces cerevisiae (read-out: MIC) it was 124 µM; with Cryptococcus neoformans (var grubii H99, read-out: MIC), more than 200 µM; in the test on Candida albicans (read-out: MIC), 124 µM; against Aspergillus fumigatus, more than 200 µM.
For the compound `COc1c2c(c3ccc(=O)oc3c1/C=C\C(C)(C)O)OC(C)(C)C=C2`, the MIC was more than 200 µM in the test on Saccharomyces cerevisiae (read-out: MIC); more than 200 µM in the test on Cryptococcus neoformans (var grubii H99, read-out: MIC); 146 µM (≈ 50 µg/mL) in the test with Candida albicans (read-out: MIC); more than 200 µM against Aspergillus fumigatus.
On to `Nc1cc(=O)n2c3ccccc3c3ccnc1c32`, for which the MIC in test [1] was 106 µM (≈ 24.9 µg/mL); in the test on Saccharomyces cerevisiae (read-out: MIC), 53.2 µM (≈ 12.5 µg/mL); with Cryptococcus neoformans (var grubii H99, read-out: MIC), 106 µM (≈ 24.9 µg/mL); in the test on Candida albicans (read-out: MIC), 53.2 µM (≈ 12.5 µg/mL); with Aspergillus fumigatus it was more than 200 µM.
Take `COc1ccc2c(c1)c1ccnc3ccc(=O)n2c31`: the minimum inhibitory concentration (MIC) in test [1] is more than 200 µM; in the test with Saccharomyces cerevisiae (read-out: MIC) it was 50 µM (≈ 12.5 µg/mL); in the test with Cryptococcus neoformans (var grubii H99, read-out: MIC) it was 200 µM (≈ 50.1 µg/mL); with Candida albicans (read-out: MIC) it was 100 µM (≈ 25 µg/mL); in the test on Aspergillus fumigatus, more than 200 µM.
Regarding `Cc1cc2c3ccccc3n3c(=O)ccc(n1)c23`, the MIC with Saccharomyces cerevisiae, in the test on Cryptococcus neoformans (var grubii H99) and with Candida albicans was more than 200 µM in each case.

(Values after ChEMBL document CHEMBL1158823, “Extraction, hemisynthesis, and synthesis of canthin-6-one analogues. Evaluation of their antifungal activities” (2005).)
